Test results reported in ChEMBL document CHEMBL4033794, “Discovery of Trifluoromethyl Glycol Carbamates as Potent and Selective Covalent Monoacylglycerol Lipase (MAGL) Inhibitors for Treatment of Neuroinflammation” (J Med Chem, 2018).

Assay: Lipophilicity, log D of the compound by HPLC analysis
Assay type: physicochemical
Outline: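 LogD determined by an HPLC-based (eLogD) method.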

logD: 3.8
SMILES: O=C(O[C@H](CO)C(F)(F)F)N1C[C@@H]2[C@H](C1)[C@H]2c1ccn(-c2ccc(F)cc2)n1
